From PubChem
CHO parental Ca: ATP-evoked calcium signal inhibitors, parental CHO, primary screen, counter-screen for OX1R antagonist project, cell-based, fluorescence, Fluo-8 calcium dye; parental CHO-K1, ATP-induced calcium, Fluo-8 fluorescence; inhibition, % at 5.6 µM; hit rate 0.63% among 330,000;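 active means inhibition above that plate's mean sample inhibition plus 3 SD, cut at about 26% in these data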;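 further: 0% = ATP-challenged DMSO wells and 100% = DMSO wells without ATP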
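Assay system: untransfected parental CHO cell line. Also added: ATP agonist challenge. Dosing: one dose, 5.6 µM nominal. Measured by: Fluo-8 fluorescence. Read-out: % inhibition. Benchmarks: ATP wells versus no-ATP DMSO wells. Repeats: no replicates.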
TAAR1 ag: human TAAR1 agonists, primary screen, Fluo-8 calcium fluorescence, CHO RD-HGA16 cells | Trace amine-associated receptor 1 (Homo sapiens), Q96RJ0 | vehicle wells 0%, saturating PEA agonist 100% | activation, % at 3 µM | hit rate 0.99% among 360,000 | AID 624467, 2012;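 active means activation above the mean activation of all test compounds in the run plus 3 SD, cut at about 38% in these data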
Target sequence (Q96RJ0 whole entry, looked up): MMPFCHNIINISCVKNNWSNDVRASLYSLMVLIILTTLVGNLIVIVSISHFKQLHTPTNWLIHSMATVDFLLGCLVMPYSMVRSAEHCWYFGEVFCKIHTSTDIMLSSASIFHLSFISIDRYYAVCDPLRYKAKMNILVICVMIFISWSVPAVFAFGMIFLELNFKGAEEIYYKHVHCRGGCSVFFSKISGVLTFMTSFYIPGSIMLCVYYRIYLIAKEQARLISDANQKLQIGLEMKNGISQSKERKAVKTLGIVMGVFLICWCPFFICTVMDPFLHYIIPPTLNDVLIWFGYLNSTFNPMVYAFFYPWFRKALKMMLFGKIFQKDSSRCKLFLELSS
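Assay system – CHO-derived RD-HGA16 cells with stable Gα16 and human TAAR1 · Compound dosing – one-point dosing at 3 µM (nominal) · Incubation – 17-24 h seeding, 75 min 37 °C dye, 30 min RT · Measured by – kinetic Fluo-8 calcium fluorescence · Control set – DMSO vehicle as 0%, PEA at EC100 as 100% · Repeats – single well for each compound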
OX1R antag-1: antagonists of human orexin 1 receptor (OX1R) | OX1R-expressing cells, FRET antagonist read-out | inhibition, % at 6.6 µM | hit rate 1.8% among 330,000 | AID 485270, 2010; in the data active means inhibition mostly above about 38%, no sharp cut-off; inactive means mostly below about 40%;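 further: 0% = agonist challenge alone and 100% = reference antagonist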
Target sequence (O43613 whole entry, looked up): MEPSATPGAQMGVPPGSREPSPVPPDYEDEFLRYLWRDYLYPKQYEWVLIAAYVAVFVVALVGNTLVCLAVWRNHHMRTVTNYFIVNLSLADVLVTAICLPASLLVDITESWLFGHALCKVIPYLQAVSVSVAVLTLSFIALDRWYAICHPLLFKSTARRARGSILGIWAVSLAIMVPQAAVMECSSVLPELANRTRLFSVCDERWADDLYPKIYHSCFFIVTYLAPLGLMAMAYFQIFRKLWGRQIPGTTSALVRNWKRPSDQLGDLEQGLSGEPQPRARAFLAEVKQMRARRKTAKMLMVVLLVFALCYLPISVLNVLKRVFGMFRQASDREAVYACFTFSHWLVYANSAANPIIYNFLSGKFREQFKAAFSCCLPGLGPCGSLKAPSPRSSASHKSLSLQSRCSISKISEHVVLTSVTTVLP
GalR3 antagonist: GalR3 antagonists in HEK293 cells, primary screen, cell-based, fluorescence readout. HEK293 GalR3-CNG cAMP membrane potential fluorescence; galR3 body fused to GalR1 C-terminus. hit rate 0.44% among 360,000. inhibition, % at 3 µM;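 active means inhibition above the screen-wide average plus 3 SD, cut at about 13% in these data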;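 further: forskolin and galanin both at EC90 stimulate the cells; cAMP rise reported by CNG channel membrane potential dye signal; 0% = forskolin plus galanin with DMSO and 100% = forskolin alone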
OX1R antag-2: OX1R (HCRTR1) antagonists, primary screen, fluorescence, CHO/OX1R cells, Fluo-8 calcium, orexin A | Orexin/Hypocretin receptor type 1 (Homo sapiens), O43613 | Fluo-8 calcium fluorescence | inhibition, % at 5 µM | hit rate 0.43% among 330,000 | AID 434989, 2010;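 active means inhibition above its plate's threshold, mean inhibition of all tested compounds on the plate plus 3 SD, cut at about 37% in these data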;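 further: 0% = orexin A challenge wells and 100% = SB-334867-A antagonist wells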
TAAR1 antagonist: human TAAR1 antagonists, primary screen, Fluo-8 calcium fluorescence, CHO RD-HGA16 cells; Trace amine-associated receptor 1 (Homo sapiens), Q96RJ0; antagonist; inhibition, % at 3 µM; hit rate 1.5% among 360,000;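 active means inhibition above a per-plate cutoff, the mean inhibition of test compounds on that plate plus 3 SD, cut at about 49% in these data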;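 further: 0% = DMSO plus EC80 beta-PEA response and 100% = DMSO alone without agonist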
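Material: RD-HGA16 CHO cells with stable hTAAR1 and Gα16; Dosing: single nominal final test compound concentration of 3 µM; Schedule: seeding 17-24 h prior, 75-min 37 °C, 30-min RT dye loading; Detection: kinetic Fluo-8 calcium fluorescence measurement; Measure: % inhibition from peak post-agonist over basal fluorescence ratio; Benchmarks: vehicle and agonist controls.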
OX1R HTRF conf: OX1R (HCRTR1) antagonists, confirmation, cell-based, HTRF | shares compounds with OX1R antag-1 | hit rate 49% among 1,800 | AID 492964, 2010 | inhibition, % at 6.6 µM | OX1R-expressing cells, HTRF antagonist assay; in the data active means inhibition above about 55%;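 further: CHO cells expressing OX1R stimulated with orexin A at about EC80; 0% = agonist challenge alone and 100% = reference antagonist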
CHO-K1 HTRF: signal inhibition in parental CHO-K1 cells, counter-screen for OX1R antagonist project, cell-based, HTRF | inhibition, % at 6.6 µM | hit rate 48% among 1,800 | shares compounds with OX1R antag-1 | HTRF counterscreen; in the data active means inhibition above about 17%;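 further: 0% = agonist challenge with vehicle and 100% = vehicle alone without agonist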
The depositor's hits bear a star; nt = no result given; + = active, no number. A selection: hits, their analogues and other compounds. The true share with any hit is near 4.3%.

SMILES | CHO parental Ca | TAAR1 ag | OX1R antag-1 | GalR3 antagonist | OX1R antag-2 | TAAR1 antagonist | OX1R HTRF conf | CHO-K1 HTRF
Cc1ccc(Nc2ncnc3c2oc2ccccc23)cc1 | -6.3 | 1.9 | 54.0 | -4.5 | -14.6 | 19.6 | nt | nt
COc1ccccc1OCc1ccc(C(=O)NCc2cccnc2)o1 | -6.6 | 3.1 | 12.1 | -6.6 | -12.6 | 4.7 | nt | nt
COc1ccc(NC(=O)CSCC(=O)N2CCN(c3cccc(C(F)(F)F)c3)CC2)cc1 | -19.0 | 0.5 | 8.8 | 1.3 | 1.8 | -14.5 | nt | nt
COc1cccc(CNC(=O)COC(=O)c2nn(C)c(=O)c3ccccc23)c1 | -5.4 | 8.2 | 9.0 | -4.0 | -13.3 | -2.5 | nt | nt
Cc1cnc2cc([N+](=O)[O-])ccc2n1 | -10.1 | -0.3 | 100.9* | -3.6 | 2.0 | -0.5 | 66.2* | 84.4*
CCNc1ccc(C(=O)OCC(=O)N2CCCC2)cc1[N+](=O)[O-] | -4.3 | -0.5 | 139.7* | -9.0 | -17.9 | -6.7 | 33.7 | 56.3*
O=C(NCc1ccccc1)C(=O)Nc1nc(C23CC4CC(CC(C4)C2)C3)cs1 | -12.6 | 5.4 | 17.0 | -1.9 | -10.9 | -6.5 | nt | nt
COc1ccc(NC(=S)Nc2ccc3nsnc3c2)cc1 | -14.6 | 6.7 | 87.7* | -10.7 | -28.3 | 11.7 | 43.8 | 39.9*
Cc1ccc(/C=C2/Sc3ccccc3N(CC(=O)NCCCOC(C)C)C2=O)cc1 | -19.7 | 3.3 | 83.6* | -9.9 | 26.8 | 39.5 | 69.5* | 5.1
Cc1ccccc1CN1C(=O)CN(S(C)(=O)=O)CC1(C)C(=O)NC(C)C (stereo not drawn) | nt | 1.1 | nt | -5.5 | nt | -10.7 | nt | nt
COc1ccc(NC(=O)c2nc(C)n(-c3ccc([N+](=O)[O-])cc3)n2)cc1 | -11.0 | 11.7 | 106.7* | -0.2 | -11.2 | -4.6 | 25.4 | 32.6*
NC(=O)N=Nc1c(O)[nH]c2ccc([N+](=O)[O-])cc12 | -7.1 | 2.7 | 101.7* | 3.0 | -18.9 | -14.8 | 44.5 | 62.6*
CN(C)c1ccc(NC(=O)c2ccc3nsnc3c2)cc1 | -4.9 | 0.1 | 32.4 | -1.8 | 16.5 | 5.3 | nt | nt
O=C(O)CCNc1ccc(NCCC(=O)O)c2c1C(=O)c1ccccc1C2=O | 6.3 | 1.5 | 104.3* | -9.7 | -9.2 | -13.5 | 61.3* | 86.1*
CCOC(=O)c1c(C)oc2c1C(=O)c1ccccc1C2=O | -6.6 | 10.0 | 85.2* | -3.4 | -20.2 | -17.2 | 82.0* | 47.3*
CCN(CC)CCNc1cc(C)nc2c1C(=O)C(=O)C=C2N1CCCCC1 | -18.4 | -0.4 | 82.5* | -1.5 | -19.6 | -2.0 | 46.7 | 75.6*
CC(C)NC(=O)c1ccc2c(c1)S(=O)(=O)c1ccccc1C2=O | -9.8 | 13.1 | 152.6* | -1.8 | -4.1 | 6.4 | 47.2 | 63.2*
COc1cc2c(cc1O)CC[n+]1cc3c(OC)c(OC)ccc3cc1-2 | -12.4 | 10.5 | 77.2* | 1.4 | -5.4 | -19.9 | 42.4 | 37.0*
CCOC(=O)C1CCN(c2cc3c(cc2NC(=O)c2ccccc2F)n(C)c(=O)n3C)CC1 | -27.2 | 4.3 | 6.5 | -6.3 | -33.5 | 7.3 | nt | nt
CC(C)c1cc(-c2cc(C(=O)Nc3ccccc3)on2)nc(NCC2CC2)n1 | -8.5 | nt | 17.0 | nt | -12.7 | nt | nt | nt
CCOC(=O)c1ccc(-c2ccc(-c3cc(=O)oc4cc(OC)c(OC)c(OC)c34)cc2)cc1 | -15.3 | 1.1 | 4.2 | -6.2 | -25.8 | -5.3 | nt | nt
COC(=O)C1=CN(c2ccc(OC)cc2)C(N)=C(C#N)C1c1ccc(OC)cc1 (stereo not drawn) | nt | 2.1 | nt | -4.8 | nt | 8.1 | nt | nt
COc1ccc2nc3sc(C(=O)NCCCN4CCc5ccccc5C4)cc3cc2c1 | -20.0 | 3.0 | 79.6* | 1.3 | -18.0 | -7.2 | 28.9 | 20.2*
CCN1CCCC1CNC(=O)C1CCCN(S(=O)(=O)c2cccc3nsnc23)C1 (stereo not drawn) | 2.5 | 4.8 | 118.3* | -3.5 | -17.2 | -1.0 | 39.0 | 61.6*
O=C(/C=C1\NC2(CCCC2)Cc2ccccc21)C(=O)N/N=C/c1ccccc1O | -26.5 | 3.4 | 82.1* | 0.8 | -10.8 | 9.3 | 47.4 | 4.9
SMILES | CHO parental Ca | TAAR1 ag | OX1R antag-1 | GalR3 antagonist | OX1R antag-2 | TAAR1 antagonist | OX1R HTRF conf | CHO-K1 HTRF
C[C@H](c1ccccc1)N1C[C@@H](COCc2ccccc2)Oc2cccc(Oc3ccc(C(C)(C)C)cc3)c2S1(=O)=O | nt | 2.2 | nt | -2.2 | nt | -2.6 | nt | nt
O=C(C1CCCCC1)N1CCN(c2ccnc3cc(Cl)ccc23)CC1 | 2.6 | 7.3 | 19.4 | -1.9 | -22.6 | 15.9 | nt | nt
Cc1oc2c(c1C(=O)O)C(=O)c1ccccc1C2=O | -5.9 | 0.0 | 97.3* | 0.8 | -0.2 | -0.4 | 71.9* | 85.9*
CC(C)Cn1c(N)c(C(=O)COC(=O)c2ccc([N+](=O)[O-])o2)c(=O)n(C)c1=O | -10.7 | 8.2 | 80.7* | -4.9 | -18.2 | -2.5 | 30.1 | 24.5*
O=C(Cn1cccc1C(=O)c1ccccc1)NCCC1=CCCCC1 | -14.7 | 4.6 | 97.6* | 1.4 | -35.8 | 1.7 | 22.6 | 2.3
CCCCOc1ccc(C2C(C(=O)c3ccc(C)o3)=C(O)C(=O)N2CC2CCCO2)cc1 (stereo not drawn) | -15.3 | 1.9 | 11.5 | 3.1 | -32.1 | -18.4 | nt | nt
O=[N+]([O-])c1ccc(/C=C/c2ccc3cccc(O)c3n2)cc1 | 0.2 | 5.2 | 7.2 | -5.1 | -23.3 | 7.0 | nt | nt
CC(=O)Nc1ccc(C(=O)N2CCCC(c3cc(C(=O)Nc4ccccc4Cl)no3)C2)cc1 (stereo not drawn) | nt | 11.6 | nt | -8.1 | nt | -5.4 | nt | nt
O=C(NCCc1ccccc1)[C@@H]1CC=C[C@@H]2CCN(Cc3ccccc3)C(=O)[C@@H]21 | -13.6 | 4.8 | 78.7* | 3.1 | 13.3 | -4.0 | 88.8* | 6.9
CN(CC(=O)N/N=C/c1ccc(F)cc1)S(=O)(=O)c1ccccc1 | nt | 5.4 | nt | -6.7 | nt | -14.2 | nt | nt
COc1cccc(C(=O)/C(C#N)=N/Nc2cccc(-c3ccnc(C)n3)c2)c1 | -1.9 | 8.5 | 77.3* | 0.2 | -13.5 | 3.7 | 50.1 | 18.1*
CCCNC(=O)c1nc(C)n(-c2ccc([N+](=O)[O-])cc2)n1 | -9.1 | 4.2 | 137.3* | -1.3 | -8.2 | -15.5 | 71.0* | 51.9*
COCCN(C(=O)CSc1nc2ccc(OC)cc2[nH]1)c1c(N)n(Cc2ccccc2)c(=O)[nH]c1=O | -7.0 | 0.9 | 90.4* | -4.2 | -14.9 | -0.6 | 16.9 | -4.3
C[C@]1(C2CCCC2)Cc2cc(OCC(=O)O)c(Cl)c(Cl)c2C1=O | -6.2 | 0.0 | 5.8 | -2.9 | 3.2 | -0.4 | nt | nt
